# Experimental data published in ChEMBL document CHEMBL1141165, “Novel 8-substituted dipyridodiazepinone inhibitors with a broad-spectrum of activity against HIV-1 strains resistant to non-nucleoside reverse transcriptase inhibitors” (J Med Chem, 2005).
# What was measured:
# [1] = molecular target: T1, Human immunodeficiency virus type 1 reverse transcriptase (Human immunodeficiency virus 1, UniProt Q72547); assay: Effective concentration towards HIV-1 wild type reverse transcriptase activity by 50% measured in cellular assay
# Procedure, shortened: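 C8166 T-lymphocytes infected at MOI 0.001 with wild-type HIV-1, then cultured 3 days with serial compound dilutions in RPMI 1640 containing 10% FBS, gentamycin and 10 μM β-mercaptoethanol. Supernatants pooled from eight replicate wells. Extracellular p24 measured by antigen immunoassay.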
# [2] = molecular target: T2, Human immunodeficiency virus type 1 reverse transcriptase (Human immunodeficiency virus 1, UniProt Q72547, K103N/Y181C); assay: Inhibitory activity of compound dissolved in DMSO was determined against HIV-1 (K103N/Y181C) mutant reverse transcriptase (1-2 nM) by using [3H]-dGTP (71 nM) as substrate, 50 mM Tris/HCl buffer, pH 7.8, incubated for 1 hr at 37 degrees C
# Procedure, shortened: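 RT at ≈3 nM preincubated 15 min at room temperature with inhibitor, then substrate added. Final mix: 50 mM Tris/HCl pH 7.8, 60 mM NaCl, 2 mM MgCl2, 6 mM DTT, 2 mM GSH, 0.02% Chaps, 3% DMSO, 179 nM poly rC, 18 nM biotin-dG15, 288 nM dGTP, 71 nM 3H-dGTP, 1–2 nM enzyme, inhibitor 10 μM–0.5 nM. Reaction 1 h at 37 °C, quenched with EDTA plus streptavidin SPA beads, CsCl added, scintillation counted.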
# Caco-2 = assay: Caco-2 permeability upon incubation at 37 degrees C for 180 minutes; type: functional, Homo sapiens
# Procedure, shortened: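 Cells grown on 12-well Transwell membranes and exposed to test solution for 180 min at 37 °C. Receiving-side (basolateral, A to B) samples analysed by HPLC. Apparent permeability = (ΔQ/Δt)/(A·C0), where ΔQ/Δt is the transport rate, A the monolayer area and C0 the initial donor concentration.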
# in vitro = settings: male, human, liver microsomes
# [3] = molecular target: T1, Human immunodeficiency virus type 1 reverse transcriptase; assay: Inhibitory activity of compound dissolved in DMSO was determined against HIV-1 wild type reverse transcriptase (1-2 nM) by using [3H]dGTP (71 nM) as substrate, 50 mM Tris/HCl buffer, pH 7.8, incubated for 1 h at 37 degrees C
# Procedure, shortened: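 Wild-type RT preincubated 15 min at room temperature with inhibitor. Final reaction: Tris/HCl 50 mM pH 7.8, NaCl 60 mM, MgCl2 2 mM, DTT 6 mM, GSH 2 mM, Chaps 0.02%, DMSO 3%, poly rC 179 nM, biotin-dG15 18 nM, dGTP 288 nM, 3H-dGTP 71 nM, enzyme 1–2 nM, inhibitor 10 μM–0.5 nM. Run 1 h at 37 °C, EDTA-quenched, read with streptavidin SPA beads.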
# [4] = molecular target: T2, Human immunodeficiency virus type 1 reverse transcriptase; assay: Effective concentration towards HIV-1 K103N/Y181C mutant reverse transcriptase activity by 50% measured in cellular assay
# Procedure, shortened: (§1)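 C8166 T-lymphocytes infected at MOI 0.001 with HIV-1 carrying wild-type or mutant RT, then grown 3 days with serial compound dilutions in RPMI 1640 + 10% FBS, 10 μg/mL gentamycin, 10 μM β-mercaptoethanol (also the diluent). Supernatant pooled from eight replica wells; extracellular p24 measured by HIV-1 p24 antigen kit.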
# [5] = Bioavailability is determined in dog after oral administration 5 mg/kg; settings: in vivo
# Cytochrome P450 3A4 [6] = molecular target: T3, Cytochrome P450 3A4 (Homo sapiens, UniProt P08684)
# T3 sequence (P08684 whole entry): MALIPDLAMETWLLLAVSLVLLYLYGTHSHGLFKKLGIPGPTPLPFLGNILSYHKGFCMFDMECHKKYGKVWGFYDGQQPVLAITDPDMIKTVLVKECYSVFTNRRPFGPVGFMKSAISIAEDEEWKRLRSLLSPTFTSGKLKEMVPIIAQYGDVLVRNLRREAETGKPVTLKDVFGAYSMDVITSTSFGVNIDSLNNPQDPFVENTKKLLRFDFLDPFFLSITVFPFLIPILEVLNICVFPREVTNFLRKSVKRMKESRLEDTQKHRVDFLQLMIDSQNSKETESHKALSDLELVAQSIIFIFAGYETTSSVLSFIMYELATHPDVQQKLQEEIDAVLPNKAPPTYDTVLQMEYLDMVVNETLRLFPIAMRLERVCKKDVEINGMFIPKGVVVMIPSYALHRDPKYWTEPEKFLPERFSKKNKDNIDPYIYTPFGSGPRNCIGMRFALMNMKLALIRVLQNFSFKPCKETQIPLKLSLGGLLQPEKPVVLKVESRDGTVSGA
# [7] = Half-life is determined in rat after intravenous administration at 1 mg/kg; type: ADME, organism-based; parameters: dose 1 mg/kg, route intravenous; settings: in vivo
# Procedure, shortened: (§2)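 Intravenous bolus at 1 mg/kg to overnight-fasted male Sprague-Dawley rats, beagle dogs or rhesus monkeys. Vehicle: N,N-dimethylacetamide/0.9% aqueous NaCl (30:70). Animals restrained during sampling. Plasma extracts analysed by HPLC. Parameters derived by noncompartmental analysis.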
# [8] = Half-life is determined in dog after intravenous administration 1 mg/kg; type: ADME, organism-based, Canis lupus familiaris; parameters: dose 1 mg/kg, route intravenous; settings: in vivo; procedure, shortened: as §2
# [9] = Half-life is determined in monkey after intravenous administration at 1 mg/kg; type: ADME, organism-based; parameters: dose 1 mg/kg, route intravenous; settings: cercopithecidae, in vivo; procedure, shortened: as §2
# [10] = Bioavailability is determined in monkey after oral administration at 5 mg/kg; settings: cercopithecidae, in vivo
# C8166 [11] = assay: Inhibition of HIV replication in T-lymphocyte cell line C8166 infected with K103N/V108I mutant reverse transcriptase upon incubation with the compound for 3 days; type: functional, Homo sapiens; procedure, shortened: as §1
# [12] = Area under curve is determined in monkey after oral administration at 5 mg/kg; settings: cercopithecidae, in vivo
# [13] = Steady state volume of distribution is determined in dog after intravenous administration 1 mg/kg; type: ADME, organism-based, Canis lupus familiaris; parameters: dose 1 mg/kg, route intravenous; settings: in vivo, read-out: Vss; procedure, shortened: as §2
# C8166 [14] = assay: Inhibition of HIV replication in T-lymphocyte cell line C8166 infected with K103N/P225H mutant reverse transcriptase upon incubation with the compound for 3 days; type: functional, Homo sapiens; procedure, shortened: as §1
# [15] = Area under curve is determined in rat after oral administration at 5 mg/kg; settings: in vivo
# [16] = Clearance is determined in rat after intravenous administration at 1 mg/kg; type: ADME, organism-based; parameters: dose 1 mg/kg, route intravenous; settings: in vivo; procedure, shortened: as §2
# [17] = Concentration maximum is determined in rat after oral administration at 5 mg/kg; settings: in vivo
# C8166 [18] = assay: Inhibition of HIV replication in T-lymphocyte cell line C8166 infected with V106A mutant reverse transcriptase upon incubation with the compound for 3 days; type: functional, Homo sapiens; procedure, shortened: as §1
# [19] = Steady state volume of distribution is determined in monkey after intravenous administration at 1 mg/kg; type: ADME, organism-based; parameters: dose 1 mg/kg, route intravenous; settings: cercopithecidae, in vivo, read-out: Vss; procedure, shortened: as §2
# [20] = Bioavailability is determined in rat after oral administration at 5 mg/kg; settings: in vivo
# C8166 [21] = assay: Inhibition of HIV replication in T-lymphocyte cell line C8166 infected with Y188L mutant reverse transcriptase upon incubation with the compound for 3 days; type: functional, Homo sapiens; procedure, shortened: as §1
# C8166 [22] = assay: Inhibition of HIV replication in T-lymphocyte cell line C8166 infected with K103N/L100I mutant reverse transcriptase upon incubation with the compound for 3 days; type: functional, Homo sapiens; procedure, shortened: as §1
# Cytochrome P450 2D6 = Cytochrome P450 2D6 (Homo sapiens, UniProt P10635); assay: Inhibitory concentration (1.5 mM) against human CYP450 2D6 dissolved in acetonitrile/methanol
# Chain of Cytochrome P450 2D6 (P10635 whole entry): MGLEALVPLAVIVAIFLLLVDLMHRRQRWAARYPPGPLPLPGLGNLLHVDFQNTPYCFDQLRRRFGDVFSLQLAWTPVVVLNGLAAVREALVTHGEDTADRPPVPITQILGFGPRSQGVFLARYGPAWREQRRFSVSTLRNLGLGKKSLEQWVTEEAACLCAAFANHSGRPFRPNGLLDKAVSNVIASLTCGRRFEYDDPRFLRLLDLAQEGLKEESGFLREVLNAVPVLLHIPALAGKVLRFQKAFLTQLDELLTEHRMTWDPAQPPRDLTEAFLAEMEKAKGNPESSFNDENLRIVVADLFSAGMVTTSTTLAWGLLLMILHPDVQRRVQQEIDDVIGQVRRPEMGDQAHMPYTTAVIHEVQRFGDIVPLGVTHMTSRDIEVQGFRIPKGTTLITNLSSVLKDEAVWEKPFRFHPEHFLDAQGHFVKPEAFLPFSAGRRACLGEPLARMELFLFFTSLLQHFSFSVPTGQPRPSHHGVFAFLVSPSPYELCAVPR
# Cytochrome P450 2C19 = Cytochrome P450 2C19 (Homo sapiens, UniProt P33261); assay: Inhibitory concentration (1.5 mM) against human CYP450 2C19 dissolved in acetonitrile/methanol
# Chain of Cytochrome P450 2C19 (P33261 whole entry): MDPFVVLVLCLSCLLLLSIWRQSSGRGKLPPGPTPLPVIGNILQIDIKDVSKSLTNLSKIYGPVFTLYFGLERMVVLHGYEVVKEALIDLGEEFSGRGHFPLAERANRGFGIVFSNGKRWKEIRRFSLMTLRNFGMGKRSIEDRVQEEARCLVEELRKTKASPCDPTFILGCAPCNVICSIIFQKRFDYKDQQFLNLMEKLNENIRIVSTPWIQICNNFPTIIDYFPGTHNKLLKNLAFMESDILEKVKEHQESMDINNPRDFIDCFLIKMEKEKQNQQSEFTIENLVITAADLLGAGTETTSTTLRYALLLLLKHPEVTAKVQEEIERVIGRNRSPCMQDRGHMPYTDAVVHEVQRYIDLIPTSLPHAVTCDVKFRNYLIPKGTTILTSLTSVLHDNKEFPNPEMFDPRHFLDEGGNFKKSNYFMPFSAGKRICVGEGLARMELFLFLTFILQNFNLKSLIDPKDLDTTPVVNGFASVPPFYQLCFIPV
# [23] = Clearance is determined in monkey after intravenous administration 1 mg/kg; type: ADME, organism-based; parameters: dose 1 mg/kg, route intravenous; settings: cercopithecidae, in vivo; procedure, shortened: as §2
# [24] = Area under curve is determined in dog after oral administration 5 mg/kg; settings: in vivo
# Cytochrome P450 2C9 = Cytochrome P450 2C9 (Homo sapiens, UniProt P11712)
# Chain of Cytochrome P450 2C9 (P11712 whole entry): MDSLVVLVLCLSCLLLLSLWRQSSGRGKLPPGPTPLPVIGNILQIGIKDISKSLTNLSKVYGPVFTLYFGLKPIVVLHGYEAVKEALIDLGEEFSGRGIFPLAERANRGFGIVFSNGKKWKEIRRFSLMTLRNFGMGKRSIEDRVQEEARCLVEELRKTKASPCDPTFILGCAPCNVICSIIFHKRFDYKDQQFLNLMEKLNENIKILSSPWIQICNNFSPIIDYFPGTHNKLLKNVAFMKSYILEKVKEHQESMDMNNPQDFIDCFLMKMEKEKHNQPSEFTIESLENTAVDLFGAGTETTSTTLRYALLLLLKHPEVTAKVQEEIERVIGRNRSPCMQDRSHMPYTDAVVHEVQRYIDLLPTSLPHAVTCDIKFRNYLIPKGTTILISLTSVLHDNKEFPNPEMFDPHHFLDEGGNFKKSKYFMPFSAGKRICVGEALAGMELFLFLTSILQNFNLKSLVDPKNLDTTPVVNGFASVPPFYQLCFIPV
# [25] = Concentration maximum is determined in dog after oral administration 5 mg/kg; settings: in vivo
# [26] = Clearance is determined in dog after intravenous administration at 1 mg/kg; type: ADME, organism-based, Canis lupus familiaris; parameters: dose 1 mg/kg, route intravenous; settings: in vivo; procedure, shortened: as §2
# [27] = Maximum concentration is determined in monkey after oral administration at 5 mg/kg; settings: cercopithecidae, in vivo
# Cytochrome P450 3A4 [28] = molecular target: T3, Cytochrome P450 3A4; assay: Inhibitory concentration (1.5 mM) against human CYP450 3A4 dissolved in acetonitrile/methanol using 7-Benzyloxy-quinoline (BQ) as fluorogenic substrate
# Cytochrome P450 1A2 = molecular target: T4, Cytochrome P450 1A2 (Homo sapiens, UniProt P05177); assay: Inhibitory concentration (1.5 mM) against human CYP450 1A2 dissolved in acetonitrile/methanol
# T4 sequence (P05177 whole entry): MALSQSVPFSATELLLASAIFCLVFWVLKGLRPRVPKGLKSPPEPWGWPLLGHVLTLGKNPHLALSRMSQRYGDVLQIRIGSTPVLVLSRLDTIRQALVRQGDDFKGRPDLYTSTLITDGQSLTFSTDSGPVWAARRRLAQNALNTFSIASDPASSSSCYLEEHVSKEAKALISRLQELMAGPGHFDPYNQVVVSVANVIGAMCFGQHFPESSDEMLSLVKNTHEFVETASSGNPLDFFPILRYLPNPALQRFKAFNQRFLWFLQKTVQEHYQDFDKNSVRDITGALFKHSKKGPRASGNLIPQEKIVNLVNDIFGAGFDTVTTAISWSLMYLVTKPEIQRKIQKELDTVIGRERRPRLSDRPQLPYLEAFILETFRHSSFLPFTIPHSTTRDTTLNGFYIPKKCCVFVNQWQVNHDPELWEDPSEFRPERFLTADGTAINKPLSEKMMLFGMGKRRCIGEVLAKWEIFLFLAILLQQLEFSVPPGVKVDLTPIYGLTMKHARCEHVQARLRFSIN
# [29] = Steady state volume of distribution in rat after intravenous administration 1 mg/kg; type: ADME, organism-based; parameters: dose 1 mg/kg, route intravenous; settings: in vivo, read-out: Vss; procedure, shortened: as §2
smiles,measurement,setting,value
CCN1c2ncc(CCOc3ccc(CC(=O)O)cc3C)cc2C(=O)N(C)c2cccnc21,EC50,[1],12 nM
same,IC50,[2],370 nM
same,Caco-2 A-B,Caco-2,1.84e-05 cm/s
same,half-life at 10 µM,in vitro,3.6 h
same,IC50,[3],23 nM
same,EC50,[4],139 nM
CCN1c2ncc(CCOc3ccc(C(=O)O)cc3C)cc2C(=O)N(C)c2ccc(OC)nc21,EC50,[1],1.9 nM
same,IC50,[2],300 nM
same,IC50,[3],15 nM
same,EC50,[4],15 nM
CCN1c2ncc(CCOc3ccc(C(=O)O)cc3)cc2C(=O)N(C)c2cccnc21,EC50,[1],3.3 nM
same,IC50,[2],4480 nM
same,half-life at 10 µM,in vitro,1.27 h
same,IC50,[3],95 nM
same,EC50,[4],162 nM
CCN1c2ncc(CCOc3ccc4c(C(=O)O)cccc4c3)cc2C(=O)N(C)c2cccnc21,IC50,[2],4000 nM
same,IC50,[3],63 nM
CCN1c2ncc(CCOc3ccc(C(=O)O)cc3C)cc2C(=O)N(C)c2cccnc21,bioavailability,[5],115%
same,IC50,Cytochrome P450 3A4 [6],24000 nM
same,half-life,[7],11 h
same,EC50,[1],1.6 nM
same,half-life,[8],5.9 h
same,IC50,[2],221 nM
same,half-life,[9],1.3 h
same,bioavailability,[10],43%
same,Antiviral activity,C8166 [11],5 nM
same,AUC,[12],3.4 uMh
same,Vd,[13],2.5 L/kg
same,Antiviral activity,C8166 [14],5 nM
same,AUC,[15],12 uMh
same,clearance,[16],7.1 mL/min/kg
same,Cmax,[17],6.5 µM
same,Antiviral activity,C8166 [18],36 nM
same,Vd,[19],1 L/kg
same,bioavailability,[20],46%
same,Caco-2 A-B,Caco-2,2.75e-05 cm/s
same,Antiviral activity,C8166 [21],172 nM
same,Antiviral activity,C8166 [22],4 nM
same,IC50,Cytochrome P450 2D6,> 30000 nM
same,half-life at 10 µM,in vitro,2.23 h
same,IC50,Cytochrome P450 2C19,2000 nM
same,clearance,[23],24 mL/min/kg
same,AUC,[24],20 uMh
same,IC50,[3],17 nM
same,IC50,Cytochrome P450 2C9,10000 nM
same,EC50,[4],15 nM
same,Cmax,[25],16 µM
same,clearance,[26],10 mL/min/kg
same,Cmax,[27],1.5 µM
same,IC50,Cytochrome P450 3A4 [28],> 30000 nM
same,IC50,Cytochrome P450 1A2,> 30000 nM
same,Vd,[29],4.6 L/kg
CCN1c2ncc(CCOc3ccc(C(=O)O)c4ccccc34)cc2C(=O)N(C)c2cccnc21,IC50,[2],194 nM
same,IC50,[3],27 nM
CCN1c2ncc(CCOc3ccc(C(=O)O)cc3C)cc2C(=O)N(C)c2ccc(C)nc21,EC50,[1],1.3 nM
same,IC50,[2],280 nM
same,IC50,[3],19 nM
same,EC50,[4],33 nM
